According to article PMC3842382 (Journal of medicinal chemistry, 2013):

How the values were obtained:
[1] = test system: mice; conditions: cited from earlier work
[2] = test system: mice; assay: Maximal electroshock seizure; format: in vivo; conditions: Mus musculus, ip, read-out: MES ED50
[3] = test system: mice; assay: iv Metrazol test; format: in vivo; conditions: ip, 25 mg/kg and 81 mg/kg
[4] = test system: Na+ currents in mouse CAD cells; assay: Whole-cell patch-clamp electrophysiology of Na+ currents in CAD cells; format: cell-based
[5] = test system: Na+ currents in rat embryonic cortical neurons; assay: Whole-cell patch-clamp electrophysiology of Na+ currents in cortical neurons; format: cell-based; conditions: 20 μM
Procedure, shortened: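 Cortical neurons from embryonic day 19 rat cortices were cultured 7–10 days in vitro. Whole-cell voltage clamp was run at room temperature in external solution containing 100 mM NaCl, TEA-Cl, CdCl2, NiCl2 and 4-AP (HEPES, pH 7.3), with 20 μM test compound or 0.1% DMSO control. Slow inactivation was read as the fraction of current available at −50 mV. V1/2 and k came from Boltzmann fits to individual recordings, averaged as mean ± SEM.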

[6] = test system: Na+ currents in mouse CAD cells; conditions: cited from earlier work
[7] = test system: mice; conditions: ip; cited from earlier work
[8] = test system: rat; conditions: oral; cited from earlier work

SMILES: COC[C@@H](NC(C)=O)C(=O)NCc1ccccc1 [Compound 1, Lacosamide]
- anticonvulsant activity in scMet model [1]: did not display anticonvulsant activity

SMILES: Cl.NCc1ccc(-c2ccccc2)cc1 [Compound 2, (Biphenyl-4-yl)methylammonium Chloride]
- ED50 [2]: 30 to 100 mg/kg

SMILES: Cl.NCc1ccc(-c2cccc(OC(F)(F)F)c2)cc1 [Compound 8, (3′-Trifluoromethoxybiphenyl-4-yl)methylammonium Chloride]
- seizure threshold vs control group [3]: no statistical difference from the control group
- effect on Na+ channel steady-state activation [4]: did not affect
- effect on slopes of fast inactivation [4]: not affected
- frequency (use)-dependent inhibition of Na+ currents ([4]; 10 μM, 10 Hz): did not exhibit
- effect on steady-state activation (V1/2 and k) [5]: unchanged
- frequency (use)-dependent inhibition of Na+ currents [5]: did not exhibit
- extent of slow inactivation (fraction of current available at −50 mV) ([5]; vehicle DMSO 0.41): 0.17 ± 0.03
- change in slope values of fast inactivation ([5]; vs control): no commensurate significant changes
- hyperpolarizing shift of V1/2 of steady-state fast inactivation ([5]; vs control): ~15.7 mV

SMILES: NCc1ccc(OCc2cccc(F)c2)cc1 [Compound 22]
- effect on fast inactivation [6]: affected fast inactivation
- frequency (use)-dependent blockage of Na+ currents [6]: displayed frequency (use)-dependent blockage

SMILES: CCC1(c2ccccc2)C(=O)NC(=O)NC1=O [phenobarbital]
- MES ED50 [7]: 22 [1.0] (15-23) mg/kg
- MES ED50 [8]: 9.1 [5.0] (7.6-12) mg/kg

SMILES: CCCC(CCC)C(=O)O [valproate]
- MES ED50 [7]: 270 [0.25] (250-340) mg/kg
- MES ED50 [8]: 490 [0.5] (350-730) mg/kg
